Experiments:
Format in all cases: functional
[1] = Growth inhibition of human NCI-322M cells at 10 uM after 48 hrs by coulter counting; conditions: read-out: GI
Outline: (§1)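 Single-dose primary screen across the full NCI 60-cell-line panel. Stocks were made in DMSO and diluted in PBS to a final DMSO below 1%. Cultures at 6 × 10⁴ cells/ml were run in duplicate wells alongside PBS/DMSO vehicle controls at 37 °C in humidified 5% CO₂. Data were expressed as percent growth of treated cells.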

SK-MEL-28 = experiment: Growth inhibition of human SK-MEL-28 cells at 10 uM after 48 hrs by coulter counting; conditions: SK-MEL-28, 48 h, read-out: GI; outline: as §1
MDA-MB-435 = experiment: Growth inhibition of human MDA-MB-435 cells at 10 uM after 48 hrs by coulter counting; conditions: MDA-MB-435, 48 h, read-out: GI; outline: as §1
U-251 = experiment: Growth inhibition of human U251 cells at 10 uM after 48 hrs by coulter counting; conditions: U-251, 48 h, read-out: GI
Outline: (§2)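 Single-dose screen in the NCI 60 human tumor cell line panel (nine subpanels). Compounds dissolved in DMSO and diluted in phosphate buffered saline, keeping final DMSO below 1%. Added in duplicate wells to cells at 6 × 10⁴ cells/ml. Controls held PBS and DMSO at matching dilutions. Incubated at 37 °C, humidified, 5% CO₂. Reported as percent growth of treated cells.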

RPMI-8226 = experiment: Growth inhibition of human RPMI8226 cells at 10 uM after 48 hrs by coulter counting; conditions: RPMI-8226, 48 h, read-out: GI; outline: as §1
NCI-H226 = experiment: Growth inhibition of human NCI-H226 cells at 10 uM after 48 hrs by coulter counting; conditions: NCI-H226, 48 h, read-out: GI; outline: as §1
K562 = experiment: Growth inhibition of human K562 cells at 10 uM after 48 hrs by coulter counting; conditions: K562, 48 h, read-out: GI; outline: as §1
UACC-62 = experiment: Growth inhibition of human UACC62 cells at 10 uM after 48 hrs by coulter counting; conditions: UACC-62, 48 h, read-out: GI; outline: as §2
SNB-75 = experiment: Growth inhibition of human SNB75 cells at 10 uM after 48 hrs by coulter counting; conditions: SNB-75, 48 h, read-out: GI; outline: as §1
DU-145 = experiment: Growth inhibition of human DU145 cells at 10 uM after 48 hrs by coulter counting; conditions: DU-145, 48 h, read-out: GI; outline: as §1
SK-MEL-5 = experiment: Growth inhibition of human SK-MEL-5 cells at 10 uM after 48 hrs by coulter counting; conditions: SK-MEL-5, 48 h, read-out: GI; outline: as §1
MCF7 = experiment: Growth inhibition of human MCF7 cells at 10 uM after 48 hrs by coulter counting; conditions: MCF7, 48 h, read-out: GI; outline: as §1
T47D = experiment: Growth inhibition of human T47D cells at 10 uM after 48 hrs by coulter counting; conditions: read-out: GI; outline: as §2
UO-31 = experiment: Growth inhibition of human UO31 cells at 10 uM after 48 hrs by coulter counting; conditions: UO-31, 48 h, read-out: GI; outline: as §2
ACHN = experiment: Growth inhibition of human ACHN cells at 10 uM after 48 hrs by coulter counting; conditions: read-out: GI; outline: as §1
LOX IMVI = experiment: Growth inhibition of human LOXIMVI cells at 10 uM after 48 hrs by coulter counting; conditions: read-out: GI; outline: as §1
MOLT-4 = experiment: Growth inhibition of human MOLT4 cells at 10 uM after 48 hrs by coulter counting; conditions: MOLT-4, 48 h, read-out: GI; outline: as §1
HL-60(TB) = experiment: Growth inhibition of human HL-60(TB) cells at 10 uM after 48 hrs by coulter counting; conditions: HL-60, 48 h, read-out: GI
Outline: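 Test compound was dissolved in DMSO and diluted in phosphate-buffered saline to a final DMSO level below 1%. Dilutions were plated in duplicate with cell culture at 6 × 10⁴ cells/ml. Vehicle controls held PBS and DMSO at matching dilutions. Incubation was at 37 °C, humidified, under 5% CO₂. Data were reported as percent growth of treated cells.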

SF-539 = experiment: Growth inhibition of human SF539 cells at 10 uM after 48 hrs by coulter counting; conditions: SF-539, 48 h, read-out: GI; outline: as §1
NCI-H23 = experiment: Growth inhibition of human NCI-H23 cells at 10 uM after 48 hrs by coulter counting; conditions: NCI-H23, 48 h, read-out: GI; outline: as §1
SF-268 = experiment: Growth inhibition of human SF268 cells at 10 uM after 48 hrs by coulter counting; conditions: SF-268, 48 h, read-out: GI; outline: as §1
IGROV-1 = experiment: Growth inhibition of human IGROV1 cells at 10 uM after 48 hrs by coulter counting; conditions: IGROV-1, 48 h, read-out: GI; outline: as §1
NCI-H522 = experiment: Growth inhibition of human NCI-H522 cells at 10 uM after 48 hrs by coulter counting; conditions: NCI-H522, 48 h, read-out: GI; outline: as §1
EKVX = experiment: Growth inhibition of human EKVX cells at 10 uM after 48 hrs by coulter counting; conditions: read-out: GI; outline: as §1
A498 = experiment: Growth inhibition of human A498 cells at 10 uM after 48 hrs by coulter counting; conditions: A498, 48 h, read-out: GI; outline: as §1
CCRF-CEM = experiment: Growth inhibition of human CCRF-CEM cells at 10 uM after 48 hrs by coulter counting; conditions: read-out: GI; outline: as §1
CAKI-1 = experiment: Growth inhibition of human Caki1 cells at 10 uM after 48 hrs by coulter counting; conditions: CAKI-1, 48 h, read-out: GI; outline: as §1
SK-MEL-2 = experiment: Growth inhibition of human SK-MEL-2 cells at 10 uM after 48 hrs by coulter counting; conditions: SK-MEL-2, 48 h, read-out: GI; outline: as §1
BT-549 = experiment: Growth inhibition of human BT549 cells at 10 uM after 48 hrs by coulter counting; conditions: BT-549, 48 h, read-out: GI; outline: as §1
HCT-116 = experiment: Growth inhibition of human HCT116 cells at 10 uM after 48 hrs by coulter counting; conditions: HCT-116, 48 h, read-out: GI; outline: as §1
OVCAR-4 = experiment: Growth inhibition of human OVCAR4 cells at 10 uM after 48 hrs by coulter counting; conditions: OVCAR-4, 48 h, read-out: GI; outline: as §1
M14 = experiment: Growth inhibition of human M14 cells at 10 uM after 48 hrs by coulter counting; conditions: M14, 48 h, read-out: GI; outline: as §1
NCI/ADR-RES = experiment: Growth inhibition of human NCI/ADR-RES cells at 10 uM after 48 hrs by coulter counting; conditions: read-out: GI; outline: as §1
UACC-257 = experiment: Growth inhibition of human UACC257 cells at 10 uM after 48 hrs by coulter counting; conditions: UACC-257, 48 h, read-out: GI; outline: as §2
KM12 = experiment: Growth inhibition of human KM12 cells at 10 uM after 48 hrs by coulter counting; conditions: KM12, 48 h, read-out: GI; outline: as §1
HCC 2998 = experiment: Growth inhibition of human HCC2998 cells at 10 uM after 48 hrs by coulter counting; conditions: HCC 2998, 48 h, read-out: GI; outline: as §1
SF-295 = experiment: Growth inhibition of human SF295 cells at 10 uM after 48 hrs by coulter counting; conditions: SF-295, 48 h, read-out: GI; outline: as §1
NCI-H460 = experiment: Growth inhibition of human NCI-H460 cells at 10 uM after 48 hrs by coulter counting; conditions: NCI-H460, 48 h, read-out: GI; outline: as §1
SNB-19 = experiment: Growth inhibition of human SNB19 cells at 10 uM after 48 hrs by coulter counting; conditions: SNB-19, 48 h, read-out: GI; outline: as §1
HOP-62 = experiment: Growth inhibition of human HOP62 cells at 10 uM after 48 hrs by coulter counting; conditions: HOP-62, 48 h, read-out: GI; outline: as §1
HT-29 = experiment: Growth inhibition of human HT-29 cells at 10 uM after 48 hrs by coulter counting; conditions: HT-29, 48 h, read-out: GI; outline: as §1
A549 = experiment: Growth inhibition of human A549 cells at 10 uM after 48 hrs by coulter counting; conditions: A549, 48 h, read-out: GI; outline: as §1

Compound: C1=CN2C(=NC3=C(CCC/C3=C\c3ccccc3)C2c2ccccc2)S1 (centres undefined)
- inhibition of growth at 10 µM [1]: > 10%
- inhibition of growth at 10 µM (SK-MEL-28): > 10%
- inhibition of growth at 10 µM (MDA-MB-435): > 10%
- inhibition of growth at 10 µM (U-251): > 10%
- inhibition of growth at 10 µM (RPMI-8226): > 10%
- inhibition of growth at 10 µM (NCI-H226): > 10%
- inhibition of growth at 10 µM (K562): > 10%
- inhibition of growth at 10 µM (UACC-62): > 10%
- inhibition of growth at 10 µM (SNB-75): > 10%
- inhibition of growth at 10 µM (DU-145): > 10%
- inhibition of growth at 10 µM (SK-MEL-5): > 10%
- inhibition of growth at 10 µM (MCF7): > 10%
- inhibition of growth at 10 µM (T47D): > 10%
- inhibition of growth at 10 µM (UO-31): 21.4%
- inhibition of growth at 10 µM (ACHN): > 10%
- inhibition of growth at 10 µM (LOX IMVI): > 10%
- inhibition of growth at 10 µM (MOLT-4): > 10%
- inhibition of growth at 10 µM (HL-60(TB)): > 10%
- inhibition of growth at 10 µM (SF-539): > 10%
- inhibition of growth at 10 µM (NCI-H23): > 10%
- inhibition of growth at 10 µM (SF-268): > 10%
- inhibition of growth at 10 µM (IGROV-1): > 10%
- inhibition of growth at 10 µM (NCI-H522): > 10%
- inhibition of growth at 10 µM (EKVX): > 10%
- inhibition of growth at 10 µM (A498): > 10%
- inhibition of growth at 10 µM (CCRF-CEM): > 10%
- inhibition of growth at 10 µM (CAKI-1): > 10%
- inhibition of growth at 10 µM (SK-MEL-2): > 10%
- inhibition of growth at 10 µM (BT-549): > 10%
- inhibition of growth at 10 µM (HCT-116): > 10%
- inhibition of growth at 10 µM (OVCAR-4): > 10%
- inhibition of growth at 10 µM (M14): > 10%
- inhibition of growth at 10 µM (NCI/ADR-RES): > 10%
- inhibition of growth at 10 µM (UACC-257): > 10%
- inhibition of growth at 10 µM (KM12): > 10%
- inhibition of growth at 10 µM (HCC 2998): > 10%
- inhibition of growth at 10 µM (SF-295): > 10%
- inhibition of growth at 10 µM (NCI-H460): > 10%
- inhibition of growth at 10 µM (SNB-19): > 10%
- inhibition of growth at 10 µM (HOP-62): > 10%
- inhibition of growth at 10 µM (HT-29): > 10%
- inhibition of growth at 10 µM (A549): > 10%

Compound: C1=CN2C(=NC3=C(CCC/C3=C\c3cccs3)C2c2cccs2)S1 (centres undefined)
- inhibition of growth at 10 µM [1]: > 10%
- inhibition of growth at 10 µM (SK-MEL-28): > 10%
- inhibition of growth at 10 µM (MDA-MB-435): > 10%
- inhibition of growth at 10 µM (U-251): > 10%
- inhibition of growth at 10 µM (RPMI-8226): > 10%
- inhibition of growth at 10 µM (NCI-H226): > 10%
- inhibition of growth at 10 µM (K562): > 10%
- inhibition of growth at 10 µM (UACC-62): > 10%
- inhibition of growth at 10 µM (SNB-75): 10.4%
- inhibition of growth at 10 µM (DU-145): > 10%
- inhibition of growth at 10 µM (SK-MEL-5): > 10%
- inhibition of growth at 10 µM (MCF7): > 10%
- inhibition of growth at 10 µM (T47D): > 10%
- inhibition of growth at 10 µM (UO-31): 28.7%
- inhibition of growth at 10 µM (ACHN): > 10%
- inhibition of growth at 10 µM (LOX IMVI): 13%
- inhibition of growth at 10 µM (MOLT-4): > 10%
- inhibition of growth at 10 µM (HL-60(TB)): > 10%
- inhibition of growth at 10 µM (SF-539): > 10%
- inhibition of growth at 10 µM (NCI-H23): > 10%
- inhibition of growth at 10 µM (SF-268): > 10%
- inhibition of growth at 10 µM (IGROV-1): > 10%
- inhibition of growth at 10 µM (NCI-H522): > 10%
- inhibition of growth at 10 µM (EKVX): > 10%
- inhibition of growth at 10 µM (A498): > 10%
- inhibition of growth at 10 µM (CCRF-CEM): > 10%
- inhibition of growth at 10 µM (CAKI-1): > 10%
- inhibition of growth at 10 µM (SK-MEL-2): > 10%
- inhibition of growth at 10 µM (BT-549): > 10%
- inhibition of growth at 10 µM (HCT-116): > 10%
- inhibition of growth at 10 µM (OVCAR-4): > 10%
- inhibition of growth at 10 µM (M14): > 10%
- inhibition of growth at 10 µM (NCI/ADR-RES): > 10%
- inhibition of growth at 10 µM (UACC-257): > 10%
- inhibition of growth at 10 µM (KM12): > 10%
- inhibition of growth at 10 µM (HCC 2998): > 10%
- inhibition of growth at 10 µM (SF-295): > 10%
- inhibition of growth at 10 µM (NCI-H460): > 10%
- inhibition of growth at 10 µM (SNB-19): > 10%
- inhibition of growth at 10 µM (HOP-62): > 10%
- inhibition of growth at 10 µM (HT-29): > 10%
- inhibition of growth at 10 µM (A549): > 10%
